Four compounds from ChEMBL document CHEMBL5352422, “Development of l-Dopa-containing diketopiperazines as blood-brain barrier shuttle” (Eur J Med Chem, 2022) can be followed below.

Calls of active or inactive are those of the source. The rule behind the calls is not given here. Where a SMILES comes first, the peptide text is derived from it. [ ]: non-standard residue; d: D form. Dopa = N[C@@H](Cc1ccc(O)c(O)c1)C(=O)O

The nature of data set [1]: Apparent permeability of the compound across apical side to basolateral side in human Caco-2 cells measured upto 180 mins by HPLC analysis. It is filed as ADME, cell-based.
Data set [2] concerns PC-12. The data set is described as follows: Inhibition of MPP+ induced GSH level in rat PC-12 cells at 50 uM preincubated with compound for 24 hrs followed by MPP+ treatment for 24 hrs by DTNB reagent based analysis. It is filed as functional, cell-based. The following applies: time 48.0 hrs.
Data set [3] concerns PC-12. The experiment in a line: Inhibition of MPP+ induced ROS production in rat PC-12 cells at 50 uM preincubated with compound for 24 hrs followed by MPP+ treatment for 24 hrs by DCFH-DA staining based fluorescence method. It is filed as functional, cell-based. The following applies: time 48.0 hrs.
Data set [4] has as its system PC-12. The data set is described as follows: Upregulation of Gpx expression in MPP+ induced rat PC-12 cells at 50 nM pretreated with compound for 24 hrs followed by MPP+ stimulation and measured after 6 hrs. It is filed as functional, cell-based. The following applies: time 30.0 hrs.
Data set [5] deals with PC-12. The experiment in a line: Upregulation of xCT expression in MPP+ induced rat PC-12 cells at 50 nM pretreated with compound for 24 hrs followed by MPP+ stimulation and measured after 6 hrs. It is filed as functional, cell-based. The note with it: time 30.0 hrs.
A short description of data set [6]: Effective permeability of compound at 500 uM incubated for 18 hrs by […] method. It is filed as ADME. The note with it: read-out: Peff. Put shortly: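 PAMPA-BBB: donor contained compound at 500 µM final in PBS pH 7.4 with 20% v/v MeOH. Incubated 18 h. Donor and acceptor concentrations measured by HPLC; effective permeability Pe (cm/s) calculated.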

On to `COCCc1ccc(OCC(O)CNC(C)C)cc1` (stereo not given) [METOPROLOL], for which, in data set [1], the Papp A→B at 3 h came to 27.4 ×10⁻⁶ cm/s.

For the compound `NC(=O)N1c2ccccc2C=Cc2ccccc21` [CARBAMAZEPINE], the apparent permeability from apical to basolateral (Papp A→B) at 3 h in data set [1] came to 50.3 ×10⁻⁶ cm/s.

Consider `N[C@@H](Cc1ccc(O)c(O)c1)C(=O)O` [LEVODOPA], for which the inhibition entry in the data set with PC-12 [2] is “inactive”. For the same compound, the inhibition result in the data set on PC-12 [3] was “Active”. Further, the result in the data set on PC-12 [4] and with PC-12 [5] was Active. Besides, the Papp at 18 h, 500 µM in data set [6] came out at 0.75 ×10⁻⁶ cm/s. In addition, in data set [1], the apical-to-basolateral permeability (Papp A→B) at 3 h was found to be 0.82 ×10⁻⁶ cm/s.

Consider `COC(=O)[C@H](Cc1ccc(O)c(O)c1)NC(=O)[C@H](CCSC)NC(C)=O` (Ac-Met-[Dopa]-OMe), for which, in data set [6], the Papp at 18 h, 500 µM was 1.42 ×10⁻⁶ cm/s. Also, the apparent permeability from apical to basolateral (Papp A→B) at 3 h in data set [1] is 3.5 ×10⁻⁶ cm/s.
